Sampled rows, rich in hits. Any-hit rate of the full collection: about 2.3%.
TRPC6 act = mouse TRPC6 channel activation; Q61143; actives 0.13% (n = 310,000); B-score at 10 µM; HEK293-TRPC6 membrane potential dye fluorescence; hits give high values;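 active = B-score of the integrated fluorescence ratio above library mean plus 3 SD, and starting fluorescence ratio within library mean plus 5 SD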;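 note: higher score means more depolarization so channel activation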
TRPC4 potent = allosteric potentiators of mouse TRPC4 channel | Q9QUQ5 | HEK293 TRPC4beta/mu-opioid, DAMGO EC20, Fluo-4 Ca2+ flux; hits give high values | B-score at 10 µM | actives 0.42% (n = 310,000);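 active = B-score of calcium response area above 5 SD of library B-scores, with initial fluorescence ratio within 5 SD of library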
Target sequence (Q9QUQ5 whole entry, looked up): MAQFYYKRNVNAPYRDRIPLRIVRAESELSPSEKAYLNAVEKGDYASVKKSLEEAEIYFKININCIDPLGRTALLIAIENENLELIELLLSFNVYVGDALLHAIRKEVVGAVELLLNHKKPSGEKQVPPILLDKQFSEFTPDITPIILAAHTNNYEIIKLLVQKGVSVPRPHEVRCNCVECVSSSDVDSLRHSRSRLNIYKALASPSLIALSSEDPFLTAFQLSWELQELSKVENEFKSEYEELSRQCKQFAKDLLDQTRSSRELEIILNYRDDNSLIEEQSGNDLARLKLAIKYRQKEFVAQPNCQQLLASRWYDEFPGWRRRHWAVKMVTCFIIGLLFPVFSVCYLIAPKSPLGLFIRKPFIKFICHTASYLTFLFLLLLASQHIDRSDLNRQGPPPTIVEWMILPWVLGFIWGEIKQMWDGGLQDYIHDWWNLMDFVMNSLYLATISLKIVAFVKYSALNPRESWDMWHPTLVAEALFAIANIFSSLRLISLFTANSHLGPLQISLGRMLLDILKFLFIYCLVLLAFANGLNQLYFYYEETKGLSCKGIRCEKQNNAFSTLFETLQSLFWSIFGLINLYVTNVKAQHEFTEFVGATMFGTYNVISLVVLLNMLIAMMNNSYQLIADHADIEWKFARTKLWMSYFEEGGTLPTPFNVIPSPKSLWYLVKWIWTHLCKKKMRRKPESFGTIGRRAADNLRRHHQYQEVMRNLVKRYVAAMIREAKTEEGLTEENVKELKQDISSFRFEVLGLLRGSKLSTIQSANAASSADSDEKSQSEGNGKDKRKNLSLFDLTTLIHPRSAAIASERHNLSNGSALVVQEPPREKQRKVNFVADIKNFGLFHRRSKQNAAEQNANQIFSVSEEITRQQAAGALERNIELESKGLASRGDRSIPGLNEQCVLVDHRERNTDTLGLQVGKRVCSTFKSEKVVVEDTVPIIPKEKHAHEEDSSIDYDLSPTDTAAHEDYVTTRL
TRPC4 act = opens the mouse TRPC4 cation channel; Q9QUQ5; HEK293 TRPC4beta/mu-opioid, Fluo4 calcium fluorescence; hits give high values; B-score at 10 µM; actives 0.49% (n = 310,000); AID 2237;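 active = B-score above 5 SD of library B-scores, and initial fluorescence ratio not above library mean plus 5 SD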;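 note: positive B-score marks a calcium rise read as TRPC4 activation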
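Assay system: HEK293 stable line with TRPC4beta plus mu-opioid receptor. Times: dye 45 min RT, read 110 s. Measured by: kinetic Fluo4 calcium fluorescence. Measure: B score of integrated ratio. Controls: assay buffer as low control, maximal DAMGO as high control.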
TRPC4 inh = inhibitors of mouse TRPC4 channel. HEK293 TRPC4beta/mu-opioid, DAMGO-evoked Fluo4 calcium flux; hits give low values. Q9QUQ5. B-score at 10 µM. actives 0.39% (n = 300,000);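 active = B-score over 3 SD under the library average, no early fluorescence shift, positive overall ratio signal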
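Test system – stable TRPC4beta/mu-opioid receptor HEK293 cells · Probe or stimulus – DAMGO, a submaximal dose followed by a maximal one · Dosing – one concentration per compound · Signal – Fluo4 calcium fluorescence by kinetic imaging, 5 s 1 Hz baseline · Evaluation – per-well B score of integrated baseline-normalized Fluo4 ratio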
TRPC6 inhibitor = blocks the mouse TRPC6 cation channel | Q61143 | HEK293-TRPC6, membrane potential dye, ACh-evoked depolarization; hits give low values | B-score at 10 µM | actives 1.1% (n = 310,000) | AID 2553;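 active = B-score under library mean minus 3 SD, initial fluorescence not abnormally high, positive integrated signal ratio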;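 note: B-score derived from integrated fluorescence ratio over the kinetic read; more negative B-score means stronger inhibition of depolarization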
TRPC4 spec 2 = second selectivity test of TRPC6 inhibitors: effect on mouse TRPC4. actives 42% (n = 920). inhibition, % at 10 µM. shares compounds with TRPC6 inhibitor. HEK293 TRPC4/MOR, membrane potential dye fluorescence; channel activated by saturating DAMGO dose;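 active = compounds whose fluorescence signal differed from control wells by over 3 SD, either direction, in both duplicate plates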
TRPC4 spec = tests whether TRPC6 inhibitors also affect mouse TRPC4; shares compounds with TRPC6 inhibitor; HEK293 TRPC4/mu-opioid, membrane potential fluorescence; activity change, negative = inhibition, % at 10 µM; actives 61% (n = 920);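 active = rise or fall in signal beyond 3 SD of buffer-only wells in both replicate plates, either sign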;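 note: integrated kinetic ratio of fluorescence range over baseline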
HEK293 MPD ctr 2-1 = second counter-screen for TRPC6 inhibitors: parental HEK293 cells; parental HEK293 membrane potential dye fluorescence; maximal acetylcholine challenge after compound addition; actives 31% (n = 920); shares compounds with TRPC6 inhibitor; signal change vs control, % at 10 µM;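 active = membrane potential signal moving either way by over 3 SD of the maximum-effect control, in both duplicate plates, meaning non-specific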
HEK293 MPD ctr-1 = checks TRPC6 inhibitor effects in parental HEK293 cells | shares compounds with TRPC6 inhibitor | parental HEK293 membrane potential dye fluorescence | membrane potential signal change, % at 10 µM | actives 60% (n = 920);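 active = membrane potential signal shifting up or down by more than 3 SD of buffer-only wells, on both duplicate plates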
HEK293 MPD ctr-2 = parental HEK293 nonspecific activity of TRPC6 modulators. shares compounds with TRPC6 inhibitor. membrane potential dye fluorescence. membrane potential signal change, % at 10 µM. actives 51% (n = 2,400);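 active = membrane potential signal moves up or down beyond 5 SD from buffer-only wells, on both duplicate plates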
HEK293 MPD ctr 2-2 = second check of TRPC6 modulator effects in parental HEK293 cells; shares compounds with TRPC6 inhibitor; membrane potential dye fluorescence; after compound, maximal acetylcholine stimulation; inhibition, % at 10 µM; actives 14% (n = 2,400);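 active = membrane potential signal drops by more than 5 SD from the mean control signal, in both duplicate plates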
TRPC4/MOR mod = selectivity of TRPC6 modulators against mouse TRPC4; shares compounds with TRPC6 inhibitor; HEK293 TRPC4/mu-opioid, membrane potential fluorescence; percent change from control (negative = decrease, positive = increase), % at 10 µM; actives 69% (n = 2,400); AID 488927;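 active = membrane potential signal moved up or down beyond 5 SD of buffer control wells, in both duplicate plates, actives on both sides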
TRPC4 ctr inh 2 = second selectivity test of TRPC6 modulators against mouse TRPC4; HEK293 TRPC4/mu-opioid, membrane potential dye fluorescence; stimulated with maximal-effect DAMGO; actives 55% (n = 2,400); shares compounds with TRPC6 inhibitor; AID 488928; inhibition, % at 10 µM;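 active = drop in membrane potential signal beyond 5 SD of the control wells in both duplicate plates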;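 note: TRPC4 counter screen for TRPC6 hits run under conditions tuned for TRPC6 not TRPC4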
TRPC6 block conf = mouse TRPC6 inhibitor confirmation; inhibition, % at 10 µM; shares compounds with TRPC6 inhibitor; HEK293-TRPC6, membrane potential dye, ACh-evoked depolarization; actives 43% (n = 3,300);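 active = fluorescence ratio falls more than 5 SD below the full-stimulation control mean, in both duplicate runs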;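 note: integrated fluorescence ratio of peak minus minimum over baseline after agonist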
TRPC6 act conf = mouse TRPC6 activator confirmation; HEK293-TRPC6 membrane potential dye fluorescence, FDSS; shares compounds with TRPC6 inhibitor; activation, % at 10 µM; actives 11% (n = 2,800);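 active = ratio signal rise beyond 5 SD above unstimulated control wells' mean, seen in both duplicate runs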
Large screens that a line does not name were inactive (follow-up assays come after a bar, where shown).

CSc1nsc(SCC(=O)Nc2ccccc2)n1	none
Cc1cccc(NC(=O)CCNS(=O)(=O)c2ccc(Cl)cc2)c1	TRPC6 inhibitor -5.09 | HEK293 MPD ctr-2 inactive | HEK293 MPD ctr 2-2 inactive | TRPC4/MOR mod inactive | TRPC4 ctr inh 2 inactive | TRPC6 block conf inactive | TRPC6 act conf inactive
Cc1cc(C)nc(NS(=O)(=O)c2ccc(NC(=O)CSc3nc(-c4ccccc4)c(C#N)c(=O)[nH]3)cc2)n1	TRPC6 act 12.8 | HEK293 MPD ctr-2 inactive | HEK293 MPD ctr 2-2 inactive | TRPC4/MOR mod 10.5% | TRPC4 ctr inh 2 inactive | TRPC6 block conf inactive | TRPC6 act conf 81.0%
CCOc1ccccc1NC(=O)Cn1c(=O)n(-c2ccc(OC)cc2OC)c(=O)c2c(C)c(C(=O)N(CC)CC)sc21	none
CCOC(=O)c1ccc(NC(=S)N(CCN2CCCCCC2)Cc2ccco2)cc1	none
O=[N+]([O-])C1=CC=C2C(=NC3(CCCCC3)N2O)C1=NC1CCCCC1	none
C[N+]1(C)[C@@H]2CC(OC(=O)[C@H](CO)c3ccccc3)C[C@H]1[C@@H]1O[C@@H]12 (stereo partly specified)	TRPC6 inhibitor -8.22 | TRPC4 spec 2 inactive | TRPC4 spec inactive | HEK293 MPD ctr 2-1 -9.0% | HEK293 MPD ctr-1 inactive | TRPC6 block conf 93.1% | TRPC6 act conf inactive
O=C(C1CCN(c2nnc(-n3cccc3)s2)CC1)N1CCN(Cc2ccc3c(c2)OCO3)CC1	none
S=C(NCCN1CCOCC1)N/N=C/c1c2ccccc2cc2ccccc12	TRPC6 inhibitor -5.15 | HEK293 MPD ctr-2 260.0% | HEK293 MPD ctr 2-2 inactive | TRPC4/MOR mod -22.5% | TRPC4 ctr inh 2 inactive | TRPC6 block conf inactive | TRPC6 act conf inactive
Cc1cc(C(=O)NC2CCCN(Cc3ccc(Cl)cc3)C2)c(C)o1 (stereo unspecified)	none
CC[n+]1c(/C=C(/C)SC)sc2ccccc21	TRPC6 inhibitor -7.5 | HEK293 MPD ctr-2 -275% | HEK293 MPD ctr 2-2 82% | TRPC4/MOR mod -48% | TRPC4 ctr inh 2 52% | TRPC6 block conf 67% | TRPC6 act conf inactive
CCOC(=O)c1ccc(NC(=O)CCC2COc3ccccc3O2)cc1 (stereo unspecified)	TRPC6 act 20 | HEK293 MPD ctr-2 inactive | HEK293 MPD ctr 2-2 inactive | TRPC4/MOR mod inactive | TRPC4 ctr inh 2 inactive | TRPC6 act conf 136%
CCCc1cc(C(=O)Nc2ccccc2C(=O)OC)no1	none
Cc1[nH]n(-c2c(Cl)cc(Cl)cc2Cl)c(=O)c1C=Nc1ccc(S(=O)(=O)N2CCOCC2)cc1	none
O=c1c2ccccc2oc2cc(NCCCN3CCOCC3)ccc12	none
CCN(CC)CC(=O)Nc1cccc2c1C(=O)c1ccccc1C2=O	none
Cc1cccc(NC(=O)CN(C)S(=O)(=O)c2cccc3nsnc23)c1C	TRPC6 inhibitor -5.52 | HEK293 MPD ctr-2 inactive | HEK293 MPD ctr 2-2 inactive | TRPC4/MOR mod 16.0% | TRPC4 ctr inh 2 28.5% | TRPC6 block conf inactive | TRPC6 act conf inactive
CCN(c1ccccc1)S(=O)(=O)c1cccc(C(=O)N2CCN(S(=O)(=O)c3ccccc3)CC2)c1	TRPC6 inhibitor -10.6 | TRPC4 spec 2 inactive | TRPC4 spec inactive | HEK293 MPD ctr 2-1 inactive | HEK293 MPD ctr-1 inactive | TRPC6 block conf inactive
Cc1ccc(Nc2nc3ccccc3c(=O)[nH]2)cc1C	none
O=C(CCN1CCCCO1)N1CCCC(Nc2ccc(F)c(F)c2)C1 (stereo unspecified)	TRPC6 inhibitor -5.83 | HEK293 MPD ctr-2 inactive | HEK293 MPD ctr 2-2 inactive | TRPC4/MOR mod 8.5% | TRPC4 ctr inh 2 inactive | TRPC6 block conf 45.5%
CC(Oc1ccccc1)C(=O)Nc1ccc(C(N)=O)cc1 (stereo unspecified)	none
Cn1c(-c2ccc(F)cc2)cnc1NCc1cc2c(cc1[N+](=O)[O-])OCO2	TRPC6 inhibitor -6.2 | HEK293 MPD ctr-2 inactive | HEK293 MPD ctr 2-2 inactive | TRPC4/MOR mod -16% | TRPC4 ctr inh 2 76% | TRPC6 block conf 72% | TRPC6 act conf inactive
CC(C)(C)NC(=S)N/N=C/c1cccnc1	none
Clc1ccccc1OCCCCN1CCCC1	none (no result: TRPC4 inh)
Cc1cc(Cl)ccc1OCCCC(=O)N1CCN(S(=O)(=O)c2ccccc2)CC1	none
COc1cccc(OC)c1NC(=O)CN(C)S(=O)(=O)c1ccc2c(c1)OCCO2	none
Cc1ccnc(SCC(=O)N2CCN(C(c3ccccc3)c3ccccc3)CC2)n1	TRPC6 act 18, TRPC6 inhibitor -11 | HEK293 MPD ctr-2 118% | HEK293 MPD ctr 2-2 inactive | TRPC4/MOR mod 20% | TRPC4 ctr inh 2 inactive | TRPC6 block conf 62% | TRPC6 act conf 142%
CCCCSCCCNC(=O)c1ccc2c(c1)N(CC)C(=O)c1ccccc1S2=O (stereo unspecified)	none
CC1CCN(Cc2ccc(NC(=O)C3CCN(c4nnc(-n5cccc5)s4)CC3)cc2)CC1	TRPC6 inhibitor -7.8 | TRPC4 spec 2 71% | TRPC4 spec inactive | HEK293 MPD ctr 2-1 inactive | HEK293 MPD ctr-1 inactive | TRPC6 block conf inactive | TRPC6 act conf inactive
COc1cc(OC)cc(C(=O)N[C@H](C(=O)Nc2nc(-c3ccc(OC)c(OC)c3)cs2)C(C)C)c1	none
Cc1nnc(SCC(=O)Nc2ccccc2F)n1-c1ccc(F)cc1	none
Cc1cc(/C=N/n2cnnc2)c(O)c([N+](=O)[O-])c1	none
Cc1cccc(NC(=S)NNC(=O)CCn2cc(C)cn2)c1	none
O=C(Cc1cnc2ncnn2c1)N1CCc2c([nH]c3ccccc23)C1c1ccccc1F (stereo unspecified)	none

High-throughput results as filed in PubChem BioAssay.
